An excerpt weighted towards active compounds, which were near 5.8% of everything screened.
Pf Dd2 growth = blocks growth of Plasmodium falciparum Dd2 parasites. AID 1159554. P. falciparum Dd2 growth, SYBR Green, 72 h; active compounds read low. 94,000 compounds, 2.3% hits. activity change, % at 10 µM; in the data active = activity change below about -80%; inconclusive = no clear call, values can overlap the other calls
T cruzi growth-1 = inhibitors of T. cruzi proliferation; T. cruzi beta-gal in NIH3T3, GalScreen luminescence, 90 h; inhibition, % at 8.34 µM; 77,000 compounds, 5.9% hits; AID 624255;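 active = mean inhibition above about 93%, with at least 55% of replicates each passing it, limit read from the data, passing the limit was not always enough; inconclusive = only one of those two conditions holds; inactive = neither condition holds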
KDM4C inh = inhibitors of human demethylase GASC-1 KDM4C | Q9H3R0 | GST-KDM4C 2-372, H3K9me3 peptide, LANCE TR-FRET | inhibition, % at 12.5 µM | 96,000 compounds, 0.15% hits;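 active = mean replicate inhibition above about 25%, with at least 55% of replicates also reaching it, limit read from the data, passing the limit was not always enough; inconclusive = only one of those two conditions met; inactive = neither condition met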
Target sequence (Q9H3R0 2-372 limits assumed): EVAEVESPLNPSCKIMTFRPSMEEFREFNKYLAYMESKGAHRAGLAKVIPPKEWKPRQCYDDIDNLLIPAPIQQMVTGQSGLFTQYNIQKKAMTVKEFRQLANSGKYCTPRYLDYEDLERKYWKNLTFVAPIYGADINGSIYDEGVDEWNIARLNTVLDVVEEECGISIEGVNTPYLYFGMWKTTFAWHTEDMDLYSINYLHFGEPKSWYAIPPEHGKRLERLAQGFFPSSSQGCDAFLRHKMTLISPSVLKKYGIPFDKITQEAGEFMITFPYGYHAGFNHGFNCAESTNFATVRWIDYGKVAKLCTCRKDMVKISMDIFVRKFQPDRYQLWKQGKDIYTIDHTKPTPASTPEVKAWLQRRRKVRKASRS
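reagent = H3K9me3 peptide substrate, Fe(II), 2-oxoglutarate | system = GST-tagged GASC-1 (JMJD2C) catalytic fragment, aa 2-372 | amount = enzyme final amount 10 nM | read-out = Fall in 671/618 emission ratio as inhibition | medium = HEPES buffer, pH 7.5, plus ascorbate | schedule = 30 min reaction, 60 min detection, RT | measured by = LANCE TR-FRET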
IDH1 R132H inh = inhibitors of human IDH1 R132H; IDH1 R132H reductase, diaphorase/resazurin fluorescence, 60 min; O75874; inhibition, % at 10 µM; 70,000 compounds, 0.18% hits; AID 624101; in the data active = inhibition above about 34%; inconclusive = no clear call, values can overlap the other calls; inactive = below about 11%;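 also: 0% = DMSO and 100% = no enzyme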
T cruzi growth-2 = Trypanosoma cruzi proliferation inhibition; shares compounds with T cruzi growth-1; T. cruzi beta-gal in NIH3T3, GalScreen luminescence, 90 h; inhibition, % at 8.35 µM; 5,600 compounds, 72% hits; AID 651739;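 active = mean replicate inhibition above about 95% and at least 55% of replicates individually reaching it, limit read from the data; inconclusive = only one of the two criteria is met; inactive = neither criterion is met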
T cruzi growth-3 = Trypanosoma cruzi proliferation inhibition; shares compounds with T cruzi growth-1; T. cruzi beta-gal in NIH3T3, GalScreen luminescence, 90 h; inhibition, % at 2.09 µM; 5,600 compounds, 21% hits; AID 651740;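 active = mean inhibition above about 95%, with at least 55% of replicates also reaching it, limit read from the data; inconclusive = meets just one of the two conditions; inactive = meets neither condition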;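 also: plate controls were neutral control median for no effect and positive control median for full effect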
NIH3T3 tox = NIH/3T3 (mouse) viability loss | shares compounds with T cruzi growth-1 | NIH/3T3 viability, CellTiter-Glo ATP luminescence, 90 h | cytotoxicity (signal decrease), % at 8.35 µM | 5,600 compounds, 14% hits | AID 651742;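 active = mean signal decrease across replicates above about 35% based on untreated-well scatter, with enough replicates individually passing, limit read from the data; inconclusive = no rule stated though some were filed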;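 also: 0% = median of neutral control wells and 100% = median of positive control wells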
NIH3T3 tox 2 = NIH/3T3 (mouse) viability loss; AID 651744; 5,600 compounds, 56% hits; inhibition, % at 24.9 µM; shares compounds with T cruzi growth-1; NIH/3T3 viability, CellTiter-Glo ATP luminescence, 90 h;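 active = mean loss of cell viability signal at or above a set limit, and enough replicates individually reaching it; inconclusive = meets only the mean limit or only the replicate share; inactive = meets neither condition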;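 also: 0% = median of neutral control wells and 100% = median of positive control wells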
The depositor's hits bear a star; ? = inconclusive; / = no result shown.

SMILES	Pf Dd2 growth	T cruzi growth-1	KDM4C inh	IDH1 R132H inh	T cruzi growth-2	T cruzi growth-3	NIH3T3 tox	NIH3T3 tox 2
O=C(C[C@@H]1CC[C@@H]2[C@H](COC[C@@H](O)CN2Cc2ccccc2F)O1)NCc1ccccc1F	-8	4	0	/	/	/	/	/
CCC(=O)N1CC2(C1)CN(Cc1cccc(Cl)c1)[C@@H](CO)c1[nH]c3cc(OC)ccc3c12	-77	/	/	/	/	/	/	/
COc1ccccc1NC(=O)N[C@@H]1CC[C@@H](CC(=O)N[C@H](C)c2ccccc2)O[C@H]1CO	-9	19	0	0	/	/	/	/
C[C@H]1CN([C@@H](C)CO)C(=O)Cc2cc(NS(=O)(=O)c3ccccc3)ccc2O[C@@H]1CN(C)C(=O)Nc1cccc2ccccc12	25	5	1	-1	/	/	/	/
C[C@@H]1CN([C@H](C)CO)C(=O)c2cccc(NC(=O)Nc3ccc(C(F)(F)F)cc3)c2O[C@@H]1CN(C)Cc1ccc(Oc2ccccc2)cc1	-33	120*	0	/	97*	98*	29	104*
CCc1cnc(N2[C@H](C#N)[C@H](c3ccc(C#CC(C)C)cc3)[C@H]2CO)s1	-13	107*	-1	/	98*	108*	16	26*
C[C@@H]1CN([C@H](C)CO)C(=O)c2cc(/C=C/c3ccccc3)cnc2O[C@H]1CN(C)C(=O)c1cccc(F)c1	-66	105	-1	0	/	/	/	/
CC(C)NC(=O)N1[C@H](C#N)[C@H](c2ccc(-c3ccc(F)cc3)cc2)[C@@H]1CO	?	?	1	/	96*	109*	3	15
C[C@H](CO)N1C[C@H](C)[C@H](CN(C)Cc2ccc(Cl)c(Cl)c2)OCc2ccccc2-c2c(n(C)c3ccccc23)C1=O	-74	/	-2	/	/	/	/	/
COc1cccc(C(=O)Nc2ccc3c(c2)OC[C@@H](C)N(CCc2ccccc2)C[C@H](C)[C@@H](OC)CN(C)C3=O)c1	-2	110*	-3	-1	110*	56	-19	-5
C[C@@H]1CN([C@H](C)CO)C(=O)c2cc(NS(=O)(=O)c3ccc(Cl)cc3)ccc2O[C@@H](C)CCCCO[C@@H]1CN(C)C(=O)C1CCCCC1	-55	?	-1	1	100*	76	9	80*
CC(C)NC[C@@H]1[C@H](c2ccc(C3=CCCCC3)cc2)[C@H](CO)N1C(=O)NC(C)C	-41	121*	-1	/	106*	98*	29	105*
C[C@@H]1CCCCO[C@H](CN(C)Cc2ccccc2)[C@@H](C)CN([C@H](C)CO)C(=O)c2cc(NC(=O)Nc3ccc(F)cc3)ccc2O1	26	66	-1	13	/	/	/	/
C[C@@H]1CCCCO[C@@H](CN(C)Cc2ccc(C(F)(F)F)cc2)[C@@H](C)CN([C@H](C)CO)C(=O)c2cc(NS(=O)(=O)c3ccc(Cl)cc3)ccc2O1	-8	108*	-1	/	95*	110*	25	102*
Cc1ccc(S(=O)(=O)N[C@H]2CC[C@@H](CCn3cc(C4CCCC4)nn3)O[C@@H]2CO)cc1	-17	/	0	0	/	/	/	/
CC(C)CC#Cc1ccc2c(c1)O[C@@H](CN(C)C(=O)c1cccc(F)c1)[C@@H](C)CN([C@H](C)CO)S2(=O)=O	-23	120*	-1	1	99*	92	23	106*
C[C@H](CO)N1C[C@H](C)[C@@H](CN(C)Cc2ccc(-c3ccccc3)cc2)Oc2cc(C#CC(C)(C)O)ccc2S1(=O)=O	-73	117*	0	-1	95*	116*	114*	104*
O=C(c1ccccc1F)N1CC[C@H]2[C@H](CO)Nc3ccc(-c4ccc(F)cc4)cc3[C@H]21	-3	99*	0	/	101*	99*	11	95*
Cc1ccc(S(=O)(=O)Nc2ccc3c(c2)CC(=O)N([C@H](C)CO)C[C@H](C)[C@@H](CN(C)S(=O)(=O)c2cn(C)cn2)O3)cc1	3	6	-1	-1	/	/	/	/

Compound activity deposited in PubChem BioAssay by Broad Institute.
